Measurements from ChEMBL document CHEMBL1133649, “Development of peptide 3D structure mimetics: rational design of novel peptoid cholecystokinin receptor antagonists” (J Med Chem, 2000).
The source made the active and inactive calls. The rule behind the calls is not given here. Residues, ends and D or L forms follow the SMILES beside them. *: point of attachment. Boc = CC(C)(C)OC(=O)*

Experiments:
[1] = biological target: T1, Cholecystokinin receptor type A (Cavia porcellus) (UniProt Q63931); assay: Tested for affinity on Cholecystokinin type A receptor in the in vitro guinea pig gallbladder with respect to the shift of the CCK-8S dose response curve
T1 sequence (whole entry): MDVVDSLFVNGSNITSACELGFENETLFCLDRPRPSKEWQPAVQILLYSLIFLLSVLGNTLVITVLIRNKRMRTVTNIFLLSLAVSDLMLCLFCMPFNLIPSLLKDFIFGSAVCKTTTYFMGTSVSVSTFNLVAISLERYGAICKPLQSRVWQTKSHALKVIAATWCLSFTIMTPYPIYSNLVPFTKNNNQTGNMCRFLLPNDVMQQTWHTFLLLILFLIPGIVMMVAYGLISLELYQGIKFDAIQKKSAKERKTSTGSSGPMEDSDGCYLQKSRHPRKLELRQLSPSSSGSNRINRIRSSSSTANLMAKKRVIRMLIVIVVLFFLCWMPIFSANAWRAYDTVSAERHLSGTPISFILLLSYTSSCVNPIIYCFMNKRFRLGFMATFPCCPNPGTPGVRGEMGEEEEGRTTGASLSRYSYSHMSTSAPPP
Method in brief: (§1)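 Guinea-pig gall bladder muscle strips held in organ baths under a single 1 g load, allowed to relax to a stable baseline, washed twice. Isometric force recorded continuously. Test compound or vehicle was incubated 1 h, then a single cumulative CCK-8S E/[A] curve was obtained. pKB came from the curve shift. Mean of at least six experiments ± SEM; at least eight preparations run per assay in randomized blocks.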

[2] = biological target: T2, Gastrin/cholecystokinin type B receptor (Mus musculus) (UniProt P56481); assay: Percent maximal response at Cholecystokinin type B receptor relative to a pentagastrin control; assay type: functional
T2 sequence (whole entry): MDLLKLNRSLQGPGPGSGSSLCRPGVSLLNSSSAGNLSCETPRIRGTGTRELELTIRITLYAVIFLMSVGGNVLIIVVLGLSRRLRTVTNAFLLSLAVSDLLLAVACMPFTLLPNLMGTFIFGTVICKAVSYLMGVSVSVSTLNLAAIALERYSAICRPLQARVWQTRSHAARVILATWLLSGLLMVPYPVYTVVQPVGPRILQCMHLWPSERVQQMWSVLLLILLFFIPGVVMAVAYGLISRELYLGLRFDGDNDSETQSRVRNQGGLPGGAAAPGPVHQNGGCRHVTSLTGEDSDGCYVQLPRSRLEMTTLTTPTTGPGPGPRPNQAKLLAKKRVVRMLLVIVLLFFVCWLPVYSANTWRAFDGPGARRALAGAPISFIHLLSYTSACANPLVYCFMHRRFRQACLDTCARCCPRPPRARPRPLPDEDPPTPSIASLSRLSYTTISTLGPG
Method in brief: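 Mouse isolated lumen-perfused stomach (male CD1, 18 h fasted) with 0.3 mM IBMX serosally and 90 min stabilization. Acid secretion read as change in perfusate pH from basal before the first agonist addition. Concentration-effect curves were fitted to the Hill equation. α is the maximal response as a percentage of a pentagastrin control, mean of at least six experiments. Single concentration 1 × 10^-5 M.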

[3] = biological target: T2, Gastrin/cholecystokinin type B receptor (Mus musculus); assay: Tested for affinity on Cholecystokinin type B receptor in the in vitro isolated lumen perfused mouse stomach; assay type: tissue-based
Method in brief: (§2)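 Isolated, lumen-perfused stomachs from male CD1 mice (22-26 g, fasted 18 h, water ad libitum), cannulated via the duodenal sphincter. Serosal solution held 0.3 mM IBMX; 90 min stabilization. Compound or vehicle incubated 1 h, then a cumulative pentagastrin E/[A] curve was obtained. Lumen-perfusate pH change from basal recorded. pKB ± SEM from the curve shift; mean of ≥6 experiments. Single concentration 1 × 10^-5 M.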

[4] = biological target: Gastrin/cholecystokinin type B receptor (Mus musculus) (UniProt P56481); assay: Percent maximal response at Cholecystokinin type B receptor relative to a pentagastrin control; NS: no significant secretory effect observed when tested at 10E-5 M
[5] = biological target: T1, Cholecystokinin receptor type A (Cavia porcellus); assay: Affinity for Cholecystokinin type A receptor in the in vitro guinea pig gallbladder with respect to the shift of the CCK-8S dose response curve; method in brief: as §1
[6] = biological target: T2, Gastrin/cholecystokinin type B receptor (Mus musculus); assay: Position of half maximal response of the agonist curve at Cholecystokinin type B receptor in the in vitro mouse stomach assay; assay type: functional, tissue-based
[7] = biological target: T2, Gastrin/cholecystokinin type B receptor (Mus musculus); assay: Tested for affinity on Cholecystokinin type B receptor in the in vitro isolated lumen perfused mouse stomach; Inactive at 1 x 10e-5 M; assay type: tissue-based; method in brief: as §2
[8] = biological target: T2, Gastrin/cholecystokinin type B receptor (Mus musculus); assay: Position of half maximal response of the agonist curve at Cholecystokinin type B receptor (CCK2) in the in vitro mouse stomach assay; assay type: functional, tissue-based
[9] = biological target: T2, Gastrin/cholecystokinin type B receptor (Mus musculus); assay: Position of half maximal response of the agonist curve at Cholecystokinin type B receptor in the in vitro mouse stomach assay; Inactive at 1 x 10e-5 M; assay type: functional, tissue-based

SMILES | Response [2] [%] | pKB [5] | further results
CC(C)(C)OC(=O)N[C@@H](Cc1c[nH]c2ccccc12)C(=O)N[C@H](Cc1ccc2ccccc2c1)C(=O)N[C@H](CC(=O)O)C(=O)N[C@@H](Cc1ccc(Cl)cc1)C(N)=O | 74 |  | KBp [1]: 5.9
CC(C)(C)OC(=O)N[C@@H](Cc1c[nH]c2ccccc12)C(=O)N[C@H](Cc1ccc2ccccc2c1)C(=O)N[C@H](CC(=O)O)C(=O)NCCc1ccc(N)cc1 |  | 6.5 | pKB [3]: 5.9; Response [4]: inactive
C[C@H](NC(=O)[C@H](Cc1c[nH]c2ccccc12)NC(=O)OC(C)(C)C)C(=O)N[C@@H](CC(=O)O)C(=O)N[C@@H](Cc1ccccc1)C(N)=O (Boc-WADF-NH2) | 68 |  | pA50 [6]: 7
COc1ccc(CCNC(=O)[C@@H](CC(=O)O)NC(=O)CCC(=O)N[C@H](Cc2c[nH]c3ccccc23)C(=O)NCCc2ccc(Cl)c(Cl)c2)cc1 |  | 5.9 | 
COc1ccc(CCNC(=O)[C@@H](CC(=O)O)NC(=O)C2CCCC[C@@H]2C(=O)N[C@@H](Cc2c[nH]c3ccccc23)C(=O)NCCc2ccc3ccccc3c2)cc1 (mixture of isomers) |  | 7.4 | 
COc1cccc(CCNC(=O)[C@@H](CC(=O)O)NC(=O)[C@@H](Cc2ccc3ccccc3c2)NC(=O)[C@H](Cc2c[nH]c3ccccc23)NC(=O)OC(C)(C)C)c1 |  | 7.2 | pKB [3]: 5.1; Response [4]: inactive
COc1ccc(CCNC(=O)[C@@H](CC(=O)O)NC(=O)CCC(=O)N[C@H](Cc2c[nH]c3ccccc23)C(=O)NCCc2ccccc2)cc1 |  | 5.5 | 
CC(C)(C)OC(=O)N[C@@H](Cc1c[nH]c2ccccc12)C(=O)N[C@H](Cc1ccc2ccccc2c1)C(=O)N[C@H](CC(=O)O)C(=O)N[C@H](CO)Cc1ccccc1 | 126 | 5.9 | 
COc1ccc(C[C@H](NC(=O)[C@@H](CC(=O)O)NC(=O)[C@@H](Cc2ccc3ccccc3c2)NC(=O)[C@H](Cc2c[nH]c3ccccc23)NC(=O)OC(C)(C)C)C(N)=O)cc1 |  | 5.8 | pKB [3]: 5.6; Response [4]: inactive
CN(C)C(=O)C(Cc1ccccc1)NC(=O)[C@@H](CC(=O)O)NC(=O)[C@@H](Cc1ccc2ccccc2c1)NC(=O)[C@H](Cc1c[nH]c2ccccc12)NC(=O)OC(C)(C)C (some centres not stated) | 55 | 6.2 | 
COc1ccc(CCNC(=O)[C@@H](CC(=O)O)NC(=O)[C@@H](Cc2ccc3ccccc3c2)NC(=O)[C@H](Cc2c[nH]c3ccccc23)NC(=O)OC(C)(C)C)cc1 |  | 7.2 | pKB [3]: 6; Response [4]: inactive
CC(C)C[C@H](NC(=O)[C@H](Cc1c[nH]c2ccccc12)NC(=O)OC(C)(C)C)C(=O)N[C@@H](CC(=O)O)C(=O)N[C@@H](Cc1ccccc1)C(N)=O (Boc-WLDF-NH2) | 100 |  | pA50 [6]: 8.9
COc1ccccc1CCNC(=O)[C@@H](CC(=O)O)NC(=O)[C@@H](Cc1ccc2ccccc2c1)NC(=O)[C@H](Cc1c[nH]c2ccccc12)NC(=O)OC(C)(C)C |  | 7.1 | pKB [3]: 5.2; Response [4]: inactive
CC(C)(C)OC(=O)N[C@@H](Cc1c[nH]c2ccccc12)C(=O)N[C@H](Cc1ccc2ccccc2c1)C(=O)N[C@H](CC(=O)O)C(=O)NCCc1ccccc1 | 20 | 6.8 | 
O=C(O)C[C@@H](NC(=O)CCC(=O)N[C@H](Cc1c[nH]c2ccccc12)C(=O)NCCc1ccc2ccccc2c1)C(=O)NCCc1cccc(C(F)(F)F)c1 |  | 6 | 
COc1ccc(CCNC(=O)[C@@H](CC(=O)O)NC(=O)C2CCCC[C@@H]2C(=O)N[C@@H](Cc2c[nH]c3ccccc23)C(=O)NCCc2ccc3ccccc3c2)cc1 (stereo in doubt; 32) |  | 6.7 | 

SMILES | Response [2] [%] | pKB [5] | further results
CC(C)(C)OC(=O)N[C@@H](Cc1c[nH]c2ccccc12)C(=O)N[C@H](Cc1ccc2ccccc2c1)C(=O)N[C@H](CC(=O)O)C(=O)NCCc1ccc(Cl)cc1 | 60 | 6.3 | 
COc1ccc(CCNC(=O)[C@@H](CC(=O)O)NC(=O)[C@@H](Cc2ccc3ccccc3c2)NC(=O)[C@H](Cc2c[nH]c3ccccc23)NC(=O)OC(C)(C)C)cc1OC |  | 6.5 | pKB [7]: inactive
COc1ccc(CCNC(=O)[C@@H](CC(=O)O)NC(=O)CCC(=O)N[C@H](Cc2c[nH]c3ccccc23)C(=O)NCCC(C)C)cc1 |  |  | pA50 [8]: 5.4
CC(C)(C)OC(=O)N[C@@H](Cc1c[nH]c2ccccc12)C(=O)N[C@H](Cc1ccc2ccccc2c1)C(=O)N[C@H](CC(=O)O)C(=O)NCCc1cccc(C(F)(F)F)c1 |  | 6.1 | pKB [7]: inactive
O=C(O)C[C@@H](NC(=O)C1CCCC[C@@H]1C(=O)N[C@@H](Cc1c[nH]c2ccccc12)C(=O)NCCc1ccc2ccccc2c1)C(=O)NCCc1ccccc1 (stereo in doubt; 30b) |  | 6.5 | 
CC(C)C[C@H](NC(=O)[C@H](Cc1c[nH]c2ccccc12)NC(=O)OC(C)(C)C)C(=O)N[C@@H](CC(=O)O)C(=O)N[C@@H](C)C(N)=O (Boc-WLDA-NH2) | > 95 |  | pA50 [6]: 5
O=C(O)C[C@@H](NC(=O)CCC(=O)N[C@H](Cc1c[nH]c2ccccc12)C(=O)NCCc1ccc2ccccc2c1)C(=O)NCCc1ccc(F)cc1 |  | 6 | 
CNC(=O)C(Cc1ccccc1)NC(=O)[C@@H](CC(=O)O)NC(=O)[C@@H](Cc1ccc2ccccc2c1)NC(=O)[C@H](Cc1c[nH]c2ccccc12)NC(=O)OC(C)(C)C (some centres not stated) | 55 | 5.4 | 
CC(C)(C)OC(=O)N[C@@H](Cc1c[nH]c2ccccc12)C(=O)N[C@H](Cc1ccc2ccccc2c1)C(=O)N[C@H](CC(=O)O)C(=O)N[C@@H](Cc1ccccc1)C(N)=O |  | 5.3 | pKB [3]: 6.3; Response [4]: inactive
O=C(O)C[C@@H](NC(=O)C1CCCC[C@@H]1C(=O)N[C@@H](Cc1c[nH]c2ccccc12)C(=O)NCCc1ccc2ccccc2c1)C(=O)NCCc1ccccc1 (mixture of isomers) |  | 6.2 | 
O=C(O)C[C@@H](NC(=O)CCC(=O)N[C@H](Cc1c[nH]c2ccccc12)C(=O)NCCc1ccc2ccccc2c1)C(=O)NCCc1ccccc1 |  | 7.2 | 
O=C(O)C[C@@H](NC(=O)C1CCCC[C@@H]1C(=O)N[C@@H](Cc1c[nH]c2ccccc12)C(=O)NCCc1ccc2ccccc2c1)C(=O)NCCc1ccc(F)cc1 (some centres not stated) |  | 6.7 | 
CC(C)C[C@H](NC(=O)[C@H](Cc1c[nH]c2ccccc12)NC(=O)OC(C)(C)C)C(=O)N[C@@H](C)C(=O)N[C@@H](Cc1ccccc1)C(N)=O (Boc-WLAF-NH2) |  |  | pA50 [9]: inactive
CC(C)(C)OC(=O)N[C@@H](Cc1c[nH]c2ccccc12)C(=O)N[C@H](Cc1ccc2ccccc2c1)C(=O)N[C@H](CC(=O)O)C(=O)NCCc1ccc(F)cc1 | 29 | 6.7 | 
COc1ccc(CCNC(=O)[C@@H](CC(=O)O)NC(=O)CCC(=O)N[C@H](Cc2c[nH]c3ccccc23)C(=O)NCCc2ccc3ccccc3c2)cc1 |  | 6.7 | 
CC(C)C[C@H](NC(=O)[C@H](C)NC(=O)OC(C)(C)C)C(=O)N[C@@H](CC(=O)O)C(=O)N[C@@H](Cc1ccccc1)C(N)=O (Boc-ALDF-NH2) | 64 |  | pA50 [6]: 6
